Assay results taken from ChEMBL document CHEMBL3259628, “Discovery of novel 2-((pyridin-3-yloxy)methyl)piperazines as α7 nicotinic acetylcholine receptor modulators for the treatment of inflammatory disorders” (J Med Chem, 2014).
Calls of active or inactive are those of the source. The rule behind the calls is not given here.

What was measured:
[1] = target: Neuronal acetylcholine receptor subunit alpha-7 (Rattus norvegicus, UniProt Q05941); assay: Inhibition of biotinylated alpha-bungarotoxin binding to alpha7 nAChR in rat PC12 cells by FACS analysis; assay type: cell-based, PC-12
Outline: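 Rat PC12 cells in binding buffer (PBS, 1.0% FBS, 0.02% sodium azide), 0.1% DMSO; biotinylated α-bungarotoxin 10 nM final, 1 h at room temperature; nonspecific binding defined with 1.5 μM unlabeled toxin. After washing, phycoerythrin-streptavidin 1.0 μg/mL final, 15 min in the dark; read by FACS. Screened at 10 and 1 μM, then eight-point 3-fold dilution IC50; mean of two or more experiments.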

[2] = target: T1, Neuronal acetylcholine receptor subunit alpha-7 (Homo sapiens, UniProt P36544); assay: Agonist activity at human alpha7 nAChR expressed in Xenopus oocytes by voltage clamp method; assay type: cell-based
[3] = target: T2, Neuronal acetylcholine receptor; alpha4/beta2 (Homo sapiens, UniProt P17787+P43681); assay: Agonist activity at human alpha4beta2 nAChR expressed in Xenopus oocytes by voltage clamp method; assay type: cell-based
[4] = target: Acetylcholine receptor; alpha1/beta1/delta/gamma (Homo sapiens) (UniProt P02708+P07510+P11230+Q07001); assay: Inhibition of alpha1beta1gammadelta nAChR (unknown origin) at 10 uM; assay type: protein-complex assay
Outline: (§1)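 Receptor, ion channel and transporter binding panel run at Cerep in duplicate. Percent inhibition measured at 10 μM compound.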

[5] = target: T3, 5-hydroxytryptamine receptor 3A (Homo sapiens) (UniProt P46098); assay: Inhibition of 5-HT3 receptor (unknown origin) at 10 uM; outline: as §1
T3 sequence (whole entry): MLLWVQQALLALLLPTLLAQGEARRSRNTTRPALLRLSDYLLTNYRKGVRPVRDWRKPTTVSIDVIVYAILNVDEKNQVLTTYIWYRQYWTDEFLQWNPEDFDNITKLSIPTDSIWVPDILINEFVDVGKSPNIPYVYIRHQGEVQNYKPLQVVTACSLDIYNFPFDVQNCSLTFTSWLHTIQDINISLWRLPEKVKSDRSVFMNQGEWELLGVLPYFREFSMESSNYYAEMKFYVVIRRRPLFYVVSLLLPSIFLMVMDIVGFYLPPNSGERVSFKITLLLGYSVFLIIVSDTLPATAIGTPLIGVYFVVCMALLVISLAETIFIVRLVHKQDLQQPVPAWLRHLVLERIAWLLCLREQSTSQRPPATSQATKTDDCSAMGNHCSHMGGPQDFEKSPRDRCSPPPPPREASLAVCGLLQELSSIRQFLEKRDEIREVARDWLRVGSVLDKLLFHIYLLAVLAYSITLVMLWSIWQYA

CYP1A2 = target: T4, CYP1A2 (Homo sapiens, UniProt P05177); assay: Inhibition of CYP1A2 (unknown origin) at 10 uM; assay type: ADME
T4 sequence (P05177 whole entry): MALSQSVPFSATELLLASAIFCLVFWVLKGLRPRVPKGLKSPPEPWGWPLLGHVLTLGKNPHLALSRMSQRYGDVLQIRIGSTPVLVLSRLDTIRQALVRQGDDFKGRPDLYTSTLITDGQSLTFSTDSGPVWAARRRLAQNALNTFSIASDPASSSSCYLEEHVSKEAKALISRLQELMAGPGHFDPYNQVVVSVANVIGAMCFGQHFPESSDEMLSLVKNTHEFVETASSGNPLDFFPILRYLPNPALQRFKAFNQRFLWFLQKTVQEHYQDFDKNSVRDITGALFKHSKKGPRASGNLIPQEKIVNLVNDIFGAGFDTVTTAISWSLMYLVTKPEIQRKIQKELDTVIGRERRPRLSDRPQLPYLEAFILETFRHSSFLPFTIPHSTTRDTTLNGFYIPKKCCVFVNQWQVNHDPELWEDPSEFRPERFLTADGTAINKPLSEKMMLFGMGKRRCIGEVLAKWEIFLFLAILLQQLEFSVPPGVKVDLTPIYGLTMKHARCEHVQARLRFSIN
Outline: (§2)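 Each of five Cyp isoforms assayed with single probe substrates rather than a substrate cocktail. Run in duplicate at Cerep. IC50 lines come from a 5-concentration titration curve.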

CYP2C9 = CYP2C9 (Homo sapiens, UniProt P11712); assay: Inhibition of CYP2C9 (unknown origin) at 10 uM; assay type: ADME; outline: as §2
CYP2C19 = CYP2C19 (Homo sapiens, UniProt P33261); assay: Inhibition of CYP2C19 (unknown origin) at 10 uM; assay type: ADME; outline: as §2
CYP2D6 = CYP2D6 (Homo sapiens, UniProt P10635); assay: Inhibition of CYP2D6 (unknown origin) at 10 uM; assay type: ADME; outline: as §2
CYP3A4 = CYP3A4 (Homo sapiens, UniProt P08684); assay: Inhibition of CYP3A4 (unknown origin) at 10 uM; assay type: ADME; outline: as §2
[6] = target: Adenosine receptor A2a (Homo sapiens) (UniProt P29274); assay: Inhibition of adenosine A2a receptor (unknown origin) at 10 uM; outline: as §1
[7] = Half life in mouse at 1 mg/kg, iv; assay type: ADME, organism-based; set-up: dose 1 mg/kg, route intravenous; settings: in vivo
[8] = Clearance in mouse at 1 mg/kg, iv; assay type: ADME, organism-based; set-up: dose 1 mg/kg, route intravenous; settings: in vivo
[9] = Oral bioavailability in mouse at 5 mg/kg; assay type: ADME, organism-based; settings: in vivo
[10] = Half life in mouse at 5 mg/kg, po; assay type: ADME, organism-based; set-up: dose 5 mg/kg, route oral; settings: in vivo
[11] = Cmax in mouse at 5 mg/kg, po; assay type: ADME, organism-based; set-up: dose 5 mg/kg, route oral; settings: in vivo
Mus musculus [12] = assay: (§3) Antiinflammatory activity against ovalbumin-induced allergic lung inflammation BALB/c mouse model assessed as reduction in total blood cells in brochoalveolar lavage fluid at 5 mg/kg, po qd administered on day 29 to 31 post ovalbumin challenge measured 8 hrs post last challenge relative to vehicle-treated control; assay type: functional
Outline: (§4)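 Balb/c mice sensitized with ovalbumin by IP injection on days 1 and 14, then challenged intranasally with 100 μg ovalbumin on days 29, 30 and 31. Compound in saline given orally starting 30 min before each challenge; groups of six mice. Sham groups were saline-sensitized and allergen-challenged. BAL taken 8 h after the last challenge, with differential cell counts on slides.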

Mus musculus [13] = assay: as §3, with “1” for “5”; assay type: functional; outline: as §4
Mus musculus [14] = assay: as §3, with “neutrophils” for “total blood cells”; assay type: functional; settings: Bronchoalveolar lavage; outline: as §4
Mus musculus [15] = assay: as §3, with “neutrophils” for “total blood cells”, “1” for “5”; assay type: functional; settings: Bronchoalveolar lavage; outline: as §4
Mus musculus [16] = assay: as §3, with “eosinophils” for “total blood cells”, “1” for “5”; assay type: functional; outline: as §4
Mus musculus [17] = assay: as §3, with “eosinophils” for “total blood cells”; assay type: functional, organism-based; set-up: dose 5 mg/kg; outline: as §4
[18] = target: T1, Neuronal acetylcholine receptor subunit alpha-7; settings: 300 uM
[19] = target: T2, Neuronal acetylcholine receptor; alpha4/beta2; assay: Inhibition of human alpha4beta2 nAChR by binding assay
[20] = target: T2, Neuronal acetylcholine receptor; alpha4/beta2; assay: Agonist activity at alpha4beta2 nAChR (unknown origin)
hERG (KCNH2) = hERG (KCNH2) (Homo sapiens, UniProt Q12809); assay: Inhibition of human ERG at 1 uM by whole-cell voltage clamp assay
Mus musculus [21] = assay: as §3, with “10” for “5”, “bid” for “qd”; assay type: functional, organism-based; set-up: dose 10 mg/kg; outline: as §4
Mus musculus [22] = assay: as §3, with “neutrophils” for “total blood cells”, “10” for “5”, “bid” for “qd”; assay type: functional, organism-based; set-up: dose 10 mg/kg; settings: Bronchoalveolar lavage; outline: as §4
Mus musculus [23] = assay: as §3, with “eosinophils” for “total blood cells”, “10” for “5”, “bid” for “qd”; assay type: functional, organism-based; set-up: dose 10 mg/kg; outline: as §4
[24] = target: T2, Neuronal acetylcholine receptor; alpha4/beta2; assay: Inhibition of human alpha4beta2 nAChR at 10 uM by binding assay

Sequence of CYP2C9 (P11712 whole entry): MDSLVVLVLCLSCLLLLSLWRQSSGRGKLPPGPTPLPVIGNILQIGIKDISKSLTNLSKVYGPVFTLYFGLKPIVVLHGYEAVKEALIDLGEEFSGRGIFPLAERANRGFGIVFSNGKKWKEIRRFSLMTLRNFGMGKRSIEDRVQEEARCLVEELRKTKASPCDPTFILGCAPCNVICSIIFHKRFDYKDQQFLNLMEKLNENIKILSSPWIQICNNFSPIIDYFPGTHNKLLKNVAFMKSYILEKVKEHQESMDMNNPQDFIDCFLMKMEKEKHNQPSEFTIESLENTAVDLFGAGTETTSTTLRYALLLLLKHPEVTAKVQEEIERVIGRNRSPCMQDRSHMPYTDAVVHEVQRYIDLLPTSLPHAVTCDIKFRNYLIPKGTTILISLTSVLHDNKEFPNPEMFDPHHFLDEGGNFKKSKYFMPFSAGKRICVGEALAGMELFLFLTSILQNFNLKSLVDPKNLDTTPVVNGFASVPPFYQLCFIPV
Sequence of Neuronal acetylcholine receptor subunit alpha-7 (Rattus norvegicus, UniProt Q05941) (Q05941 whole entry): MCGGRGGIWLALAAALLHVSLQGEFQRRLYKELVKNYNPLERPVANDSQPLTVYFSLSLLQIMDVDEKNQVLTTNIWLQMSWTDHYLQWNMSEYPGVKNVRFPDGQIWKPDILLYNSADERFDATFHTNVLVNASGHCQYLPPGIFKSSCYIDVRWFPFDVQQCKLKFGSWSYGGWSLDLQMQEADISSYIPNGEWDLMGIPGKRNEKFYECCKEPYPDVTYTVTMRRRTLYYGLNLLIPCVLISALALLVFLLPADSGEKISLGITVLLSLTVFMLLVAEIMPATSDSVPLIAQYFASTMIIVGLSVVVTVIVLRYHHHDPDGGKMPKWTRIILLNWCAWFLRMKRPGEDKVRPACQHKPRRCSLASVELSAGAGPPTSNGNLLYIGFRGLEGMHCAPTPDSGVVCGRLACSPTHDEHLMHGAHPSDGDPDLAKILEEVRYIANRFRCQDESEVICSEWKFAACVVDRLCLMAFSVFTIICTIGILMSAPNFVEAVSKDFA
T2 sequence (P17787 whole entry): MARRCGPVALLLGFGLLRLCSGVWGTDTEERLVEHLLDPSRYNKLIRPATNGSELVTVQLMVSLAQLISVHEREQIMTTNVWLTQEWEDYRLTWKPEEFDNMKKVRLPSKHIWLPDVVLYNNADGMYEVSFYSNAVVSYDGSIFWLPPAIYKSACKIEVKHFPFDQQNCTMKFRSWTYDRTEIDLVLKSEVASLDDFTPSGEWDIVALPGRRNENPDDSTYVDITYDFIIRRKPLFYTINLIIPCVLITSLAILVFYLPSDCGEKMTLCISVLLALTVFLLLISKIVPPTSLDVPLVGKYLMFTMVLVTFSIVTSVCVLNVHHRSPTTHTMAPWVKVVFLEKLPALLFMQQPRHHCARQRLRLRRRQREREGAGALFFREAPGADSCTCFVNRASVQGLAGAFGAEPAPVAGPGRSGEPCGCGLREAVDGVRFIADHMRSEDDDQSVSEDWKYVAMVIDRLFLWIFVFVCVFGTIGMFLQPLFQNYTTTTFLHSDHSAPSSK
T2 sequence (P43681 whole entry): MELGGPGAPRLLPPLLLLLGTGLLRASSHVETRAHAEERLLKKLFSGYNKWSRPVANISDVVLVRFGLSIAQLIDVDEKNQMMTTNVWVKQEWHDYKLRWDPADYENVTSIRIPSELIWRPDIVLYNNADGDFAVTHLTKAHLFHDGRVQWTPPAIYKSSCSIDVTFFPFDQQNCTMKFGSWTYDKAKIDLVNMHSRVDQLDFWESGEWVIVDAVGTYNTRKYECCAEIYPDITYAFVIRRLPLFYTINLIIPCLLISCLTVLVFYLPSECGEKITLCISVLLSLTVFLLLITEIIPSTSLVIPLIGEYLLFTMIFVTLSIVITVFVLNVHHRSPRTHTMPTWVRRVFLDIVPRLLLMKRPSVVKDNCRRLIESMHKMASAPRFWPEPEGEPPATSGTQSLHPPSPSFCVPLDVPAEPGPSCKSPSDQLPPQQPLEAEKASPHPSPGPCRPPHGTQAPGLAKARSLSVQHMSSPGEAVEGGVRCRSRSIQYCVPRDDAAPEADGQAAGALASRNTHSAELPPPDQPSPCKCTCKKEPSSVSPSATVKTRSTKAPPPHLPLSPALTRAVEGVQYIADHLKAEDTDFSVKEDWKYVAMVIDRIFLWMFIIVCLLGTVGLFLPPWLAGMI
T1 sequence (P36544 whole entry): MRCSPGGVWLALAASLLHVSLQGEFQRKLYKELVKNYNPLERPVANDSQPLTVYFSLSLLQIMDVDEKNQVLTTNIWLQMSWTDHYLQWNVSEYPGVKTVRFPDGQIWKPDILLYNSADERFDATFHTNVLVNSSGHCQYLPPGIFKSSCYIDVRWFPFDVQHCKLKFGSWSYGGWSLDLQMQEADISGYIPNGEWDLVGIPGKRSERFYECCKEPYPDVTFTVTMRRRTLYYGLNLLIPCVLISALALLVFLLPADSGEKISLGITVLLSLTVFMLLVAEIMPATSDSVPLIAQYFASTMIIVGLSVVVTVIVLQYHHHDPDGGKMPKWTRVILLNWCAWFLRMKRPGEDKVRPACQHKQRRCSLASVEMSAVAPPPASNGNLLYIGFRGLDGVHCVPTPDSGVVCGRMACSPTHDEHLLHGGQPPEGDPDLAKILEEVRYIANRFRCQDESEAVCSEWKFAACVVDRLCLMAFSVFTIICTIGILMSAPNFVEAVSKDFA
Sequence of CYP3A4 (P08684 whole entry): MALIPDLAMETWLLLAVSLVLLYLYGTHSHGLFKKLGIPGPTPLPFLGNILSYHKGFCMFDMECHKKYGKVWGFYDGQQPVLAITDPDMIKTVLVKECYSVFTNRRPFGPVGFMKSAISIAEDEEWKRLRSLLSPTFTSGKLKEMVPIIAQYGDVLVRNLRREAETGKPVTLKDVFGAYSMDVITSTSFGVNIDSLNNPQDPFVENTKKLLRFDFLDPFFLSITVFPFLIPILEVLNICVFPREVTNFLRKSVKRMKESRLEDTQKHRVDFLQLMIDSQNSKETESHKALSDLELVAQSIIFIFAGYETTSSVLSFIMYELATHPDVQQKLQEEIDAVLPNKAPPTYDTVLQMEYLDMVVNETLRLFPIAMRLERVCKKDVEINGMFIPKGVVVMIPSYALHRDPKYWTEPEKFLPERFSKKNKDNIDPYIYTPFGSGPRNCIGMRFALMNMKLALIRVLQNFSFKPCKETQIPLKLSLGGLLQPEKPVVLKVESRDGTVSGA
Sequence of CYP2C19 (P33261 whole entry): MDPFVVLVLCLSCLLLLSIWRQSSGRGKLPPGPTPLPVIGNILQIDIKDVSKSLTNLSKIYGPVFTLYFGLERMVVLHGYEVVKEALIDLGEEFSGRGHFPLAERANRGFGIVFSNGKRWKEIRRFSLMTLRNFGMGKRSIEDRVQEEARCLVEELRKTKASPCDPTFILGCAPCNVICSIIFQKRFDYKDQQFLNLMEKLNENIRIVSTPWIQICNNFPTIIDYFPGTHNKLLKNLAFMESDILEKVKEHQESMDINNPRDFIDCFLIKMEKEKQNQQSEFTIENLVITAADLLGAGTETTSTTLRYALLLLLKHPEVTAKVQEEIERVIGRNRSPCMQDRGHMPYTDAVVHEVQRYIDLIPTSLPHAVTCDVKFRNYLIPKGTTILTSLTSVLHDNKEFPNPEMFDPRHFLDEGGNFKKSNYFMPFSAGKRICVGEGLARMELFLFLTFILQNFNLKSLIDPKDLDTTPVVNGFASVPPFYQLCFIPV
Sequence of CYP2D6 (P10635 whole entry): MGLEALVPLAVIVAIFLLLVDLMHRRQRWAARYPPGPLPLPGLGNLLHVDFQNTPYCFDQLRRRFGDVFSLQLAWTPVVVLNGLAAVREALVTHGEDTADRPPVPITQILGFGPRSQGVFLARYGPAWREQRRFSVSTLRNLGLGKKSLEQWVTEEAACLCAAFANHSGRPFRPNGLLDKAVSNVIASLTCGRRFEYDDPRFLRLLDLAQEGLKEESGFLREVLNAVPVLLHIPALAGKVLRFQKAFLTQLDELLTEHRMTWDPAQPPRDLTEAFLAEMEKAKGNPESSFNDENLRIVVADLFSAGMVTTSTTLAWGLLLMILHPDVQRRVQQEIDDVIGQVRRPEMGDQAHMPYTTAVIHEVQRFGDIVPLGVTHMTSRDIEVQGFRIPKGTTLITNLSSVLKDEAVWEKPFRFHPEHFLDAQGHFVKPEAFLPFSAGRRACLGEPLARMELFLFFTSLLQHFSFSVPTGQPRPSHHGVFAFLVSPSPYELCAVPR
Sequence of Adenosine receptor A2a (Homo sapiens) (P29274 whole entry): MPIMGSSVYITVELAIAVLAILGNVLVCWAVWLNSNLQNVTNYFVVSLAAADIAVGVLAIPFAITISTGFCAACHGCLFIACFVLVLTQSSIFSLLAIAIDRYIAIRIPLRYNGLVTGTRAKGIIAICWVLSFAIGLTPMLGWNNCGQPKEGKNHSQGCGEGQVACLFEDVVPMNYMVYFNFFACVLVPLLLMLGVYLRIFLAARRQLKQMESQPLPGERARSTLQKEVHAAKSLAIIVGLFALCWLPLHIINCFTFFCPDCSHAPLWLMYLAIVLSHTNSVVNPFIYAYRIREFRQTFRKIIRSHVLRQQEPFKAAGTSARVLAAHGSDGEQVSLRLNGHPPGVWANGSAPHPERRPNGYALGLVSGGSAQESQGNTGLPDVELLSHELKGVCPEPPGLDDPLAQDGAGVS

Cl.c1cncc(OC[C@H]2CNCCN2c2nc3ncccc3o2)c1
IC50 [1]: 5.5 nM
EC50 [2]: 200 nM
Activity [3]: inactive
inhibition [4]: 1%
inhibition [5]: 43%
inhibition at 10 µM (CYP1A2): 25%
inhibition at 10 µM (CYP2C9): 22%
inhibition at 10 µM (CYP2C19): 9%
inhibition at 10 µM (CYP2D6): 1%
inhibition at 10 µM (CYP3A4): 5%
inhibition [6]: 50%
half-life [7]: 19 min
clearance [8]: 72 mL/min/kg
bioavailability [9]: 50%
half-life [10]: 98 min
Cmax [11]: 2530 nM
inhibition in vivo at 5 mg/kg (Mus musculus [12]): 60%
inhibition in vivo at 1 mg/kg (Mus musculus [13]): 60%
inhibition in vivo at 5 mg/kg (Mus musculus [14]): 78%
inhibition in vivo at 1 mg/kg (Mus musculus [15]): 90%
inhibition in vivo at 1 mg/kg (Mus musculus [16]): 64%
inhibition (Mus musculus [17]): inactive
Emax [18]: 85%
IC50 [19]: 58 nM

c1cncc(OC[C@@H]2CCN2)c1
Ki [20]: 0.052 nM

COc1ccc(NC(=O)N2CCNCC2COc2cccnc2)cc1 (racemic)
IC50 [1]: 60 nM
inhibition [4]: -8%
inhibition [5]: 23%
inhibition at 1 µM (hERG (KCNH2)): 15%
inhibition at 10 µM (CYP1A2): 11%
inhibition at 10 µM (CYP2C9): 14%
inhibition at 10 µM (CYP2C19): 17%
inhibition at 10 µM (CYP2D6): 0%
inhibition at 10 µM (CYP3A4): 7%
inhibition (Mus musculus [21]): Active
inhibition (Mus musculus [22]): Active
inhibition (Mus musculus [23]): Active
inhibition [24]: 33%
